Results published in ChEMBL document CHEMBL1140136, “Structural modifications of N-(1,2,3,4-tetrahydronaphthalen-1-yl)-4-aryl-1-piperazinehexanamides: influence on lipophilicity and 5-HT7 receptor activity. Part III” (J Med Chem, 2008).
Active and inactive are the calls of the source. The rule behind the calls is not given here.

Experiments:
[1] = molecular target: 5-hydroxytryptamine receptor 7 (Rattus norvegicus, UniProt P32305); test: Displacement of [3H]LSD from rat cloned 5HT7 receptor expressed in HEK293 cells; assay type: cell-based
Chain of 5-hydroxytryptamine receptor 7 (Rattus norvegicus, UniProt P32305) (P32305 whole entry): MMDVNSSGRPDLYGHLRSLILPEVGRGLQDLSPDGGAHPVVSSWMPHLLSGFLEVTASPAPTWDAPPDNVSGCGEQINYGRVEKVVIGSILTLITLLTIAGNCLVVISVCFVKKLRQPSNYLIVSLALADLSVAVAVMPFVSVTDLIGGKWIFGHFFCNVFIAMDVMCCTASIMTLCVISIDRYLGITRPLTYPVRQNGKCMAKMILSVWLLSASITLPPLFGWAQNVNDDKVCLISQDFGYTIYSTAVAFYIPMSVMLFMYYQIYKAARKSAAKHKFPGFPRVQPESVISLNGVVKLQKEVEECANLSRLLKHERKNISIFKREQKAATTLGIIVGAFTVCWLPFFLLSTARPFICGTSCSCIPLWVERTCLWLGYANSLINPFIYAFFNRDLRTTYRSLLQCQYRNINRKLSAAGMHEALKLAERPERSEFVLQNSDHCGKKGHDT
Procedure, shortened: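 Rat recombinant 5-HT7 membranes (30 µg) from HEK-293 cells, with 2.5 nM [3H]-LSD and 6-9 compound concentrations. Incubated 60 min at 37 °C in 50 mM Tris, 10 mM MgCl2, 0.5 mM EDTA, pH 7.4, then filtered. Nonspecific binding with 10 µM 5-CT. Ki via Cheng-Prusoff; three experiments in triplicate.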

[2] = molecular target: T1, 5-hydroxytryptamine receptor 1A (Homo sapiens, UniProt P08908); test: Displacement of [3H]8-OH-DPAT from human cloned 5HT1A receptor expressed in HEK293 cells; assay type: cell-based
T1 sequence (P08908 whole entry): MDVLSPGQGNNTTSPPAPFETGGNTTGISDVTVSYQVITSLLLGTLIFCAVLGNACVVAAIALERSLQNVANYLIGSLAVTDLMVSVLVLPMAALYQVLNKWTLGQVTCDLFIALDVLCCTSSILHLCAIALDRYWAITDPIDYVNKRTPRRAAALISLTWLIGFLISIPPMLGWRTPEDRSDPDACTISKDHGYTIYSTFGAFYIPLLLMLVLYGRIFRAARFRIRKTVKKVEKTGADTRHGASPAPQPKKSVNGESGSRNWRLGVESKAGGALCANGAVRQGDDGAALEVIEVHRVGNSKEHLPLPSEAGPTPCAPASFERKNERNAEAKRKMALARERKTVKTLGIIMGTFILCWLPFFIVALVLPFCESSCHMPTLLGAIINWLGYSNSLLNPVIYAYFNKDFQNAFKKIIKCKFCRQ
Procedure, shortened: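 Membranes (40 µg) from HEK-293 cells stably expressing human 5-HT1A, with 1.0 nM [3H]-8-OH-DPAT and compound (0.1 nM-10 µM). Incubated 120 min at 37 °C in 50 mM Tris-HCl pH 7.4, 5 mM MgSO4, then filtered. Nonspecific binding with 10 µM 5-HT. Ki by nonlinear fit and Cheng-Prusoff; three experiments in triplicate.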

[3] = molecular target: D(2) dopamine receptor (Homo sapiens, UniProt P14416); test: Displacement of [3H]spiroperidol from human cloned dopamine D2L receptor expressed in rat C6 cells; assay type: cell-based
Chain of D(2) dopamine receptor (P14416 whole entry): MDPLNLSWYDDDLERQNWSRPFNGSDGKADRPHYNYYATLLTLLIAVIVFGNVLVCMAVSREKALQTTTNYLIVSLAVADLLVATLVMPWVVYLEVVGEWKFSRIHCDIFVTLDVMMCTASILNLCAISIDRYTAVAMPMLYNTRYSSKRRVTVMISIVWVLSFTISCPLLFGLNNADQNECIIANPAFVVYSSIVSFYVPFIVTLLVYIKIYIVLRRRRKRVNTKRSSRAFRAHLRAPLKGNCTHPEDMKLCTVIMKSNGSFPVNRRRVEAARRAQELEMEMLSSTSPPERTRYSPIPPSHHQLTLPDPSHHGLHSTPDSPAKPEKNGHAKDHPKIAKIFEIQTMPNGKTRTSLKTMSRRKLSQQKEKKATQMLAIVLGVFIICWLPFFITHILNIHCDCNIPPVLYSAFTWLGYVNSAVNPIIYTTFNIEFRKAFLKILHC

[4] = molecular target: 5-hydroxytryptamine receptor 7 (Cavia porcellus) (UniProt P50407); test: Agonist activity at 5HT7 receptor assessed as relaxation of substance P-induced Dunkin-Hartley guinea pig ileum contraction relative to 5-carboxamidotryptamine; assay type: functional, tissue-based; parameters: scale not given: the % may be the effect or the level left
Chain of 5-hydroxytryptamine receptor 7 (Cavia porcellus) (P50407 whole entry): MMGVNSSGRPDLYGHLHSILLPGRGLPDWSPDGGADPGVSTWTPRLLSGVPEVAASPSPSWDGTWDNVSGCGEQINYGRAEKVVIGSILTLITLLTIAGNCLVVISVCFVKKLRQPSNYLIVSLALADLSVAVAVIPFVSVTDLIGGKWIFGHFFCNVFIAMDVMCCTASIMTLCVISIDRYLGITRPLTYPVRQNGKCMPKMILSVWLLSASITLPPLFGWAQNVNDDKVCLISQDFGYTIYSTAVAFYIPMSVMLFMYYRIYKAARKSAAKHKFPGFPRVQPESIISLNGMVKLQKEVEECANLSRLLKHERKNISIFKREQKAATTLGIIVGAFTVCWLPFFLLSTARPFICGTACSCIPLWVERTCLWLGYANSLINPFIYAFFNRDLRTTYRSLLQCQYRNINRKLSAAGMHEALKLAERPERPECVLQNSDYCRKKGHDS
Procedure, shortened: (§1)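 Male Dunkin-Hartley guinea pigs (300-350 g); 3 cm proximal ileum segments were held under 1.0 g tension in Krebs-Henseleit at 37 °C, gassed with 95% O2/5% CO2. The bath contained 1 µM atropine, ketanserin and pyrilamine. Compound (0.001-10 µM) or the 5-CT reference was added 5 min before 100 nM substance P, giving noncumulative curves. Read-out was % reduction of contraction height; EC50 by nonlinear fitting.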

[5] = molecular target: T2, 5-hydroxytryptamine receptor 7 (Cavia porcellus, UniProt P50407); test: Agonist activity at 5HT7 receptor assessed as relaxation of substance P-induced Dunkin-Hartley guinea pig ileum contraction; assay type: functional, tissue-based; procedure, shortened: as §1
T2 sequence (P50407 whole entry): as above

[6] = Selectivity for rat cloned 5HT7 over human cloned dopamine D2
[7] = Selectivity for rat cloned 5HT7 over human cloned 5HT1A
[8] = Cmax in CD1 albino mouse plasma at 10 mg/kg, ip after 15 mins
[9] = Cmax in CD1 albino mouse brain at 10 mg/kg, ip after 30 mins; assay type: ADME, organism-based; parameters: dose 10 mg/kg, route intraperitoneal
Procedure, shortened: (§2)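 Male CD1 mice (25-30 g) received 10 mg/kg ip, with 3 mice per time point. Heparinized trunk blood gave plasma; brain was homogenized in water (1 g/10 mL). Samples were extracted with hexane/isoamyl alcohol and assayed by RP-HPLC-UV at 230 nm with an internal standard. Quantification limits were 0.1 µg/mL plasma and 0.1 µg/g brain. Cmax and its time were read from the data.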

[10] = Plasma concentration in CD1 albino mouse at 10 mg/kg, ip after 1 hr; assay type: ADME, organism-based; parameters: dose 10 mg/kg, route intraperitoneal; procedure, shortened: as §2
[11] = Elimination half life in CD1 albino mouse brain at 10 mg/kg, ip; assay type: ADME, organism-based; parameters: dose 10 mg/kg, route intraperitoneal; conditions: read-out: beta t1/2
Procedure, shortened: (§3)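 Male CD1 albino mice (25-30 g), 10 mg/kg i.p., 3 mice per time point. Brains were removed, blotted, frozen, homogenized in water (1 g/10 mL) and extracted twice with hexane/isoamyl alcohol. Parent and 1-arylpiperazine metabolite were measured by RP-HPLC-UV at 230 nm. LLOQ about 0.1 µg/g; no residual-blood correction. Cmax read directly, AUC by linear trapezoidal rule, t1/2 by noncompartmental analysis.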

[12] = molecular target: 5-hydroxytryptamine receptor 7 (Cavia porcellus) (UniProt P50407); test: Agonist activity at 5HT7 receptor assessed as relaxation of substance P-induced Dunkin-Hartley guinea pig ileum contraction at 1 mM; assay type: functional, tissue-based
Procedure, shortened: (§4)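 Guinea pig ileum was contracted by 100 nM substance P in Krebs-Henseleit with atropine, ketanserin and pyrilamine (1 µM each). Agonist tests were repeated after 5-HT7 desensitization: 60 min equilibration with 3 µM 5-CT, bath changed every 15 min. Relaxation was scored at single test concentrations as % reduction in contraction height.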

[13] = molecular target: 5-hydroxytryptamine receptor 7 (Rattus norvegicus) (UniProt P32305); test: Displacement of [3H]LSD from rat cloned 5HT7 receptor expressed in HEK293 cells at […]; assay type: cell-based
Chain of 5-hydroxytryptamine receptor 7 (Rattus norvegicus) (P32305 whole entry): as the sequence (P32305 whole entry) above

[14] = molecular target: 5-hydroxytryptamine receptor 7 (Cavia porcellus) (UniProt P50407); test: Agonist activity at 5HT7 receptor assessed as relaxation of substance P-induced Dunkin-Hartley guinea pig ileum contraction at 2 mM; assay type: functional, tissue-based; procedure, shortened: as §4
[15] = molecular target: 5-hydroxytryptamine receptor 7 (Cavia porcellus) (UniProt P50407); test: Agonist activity at 5HT7 receptor assessed as relaxation of substance P-induced Dunkin-Hartley guinea pig ileum contraction at 3 mM; assay type: functional, tissue-based; procedure, shortened: as §4
[16] = Cmax in CD1 albino mouse brain at 10 mg/kg, ip after 60 mins; assay type: ADME, organism-based; parameters: dose 10 mg/kg, route intraperitoneal; procedure, shortened: as §3
[17] = tested on: Mus musculus; test: AUC in CD1 albino mouse brain at 10 mg/kg, ip; assay type: ADME, organism-based; parameters: dose 10 mg/kg, route intraperitoneal; conditions: in vivo; procedure, shortened: as §3
[18] = molecular target: T2, 5-hydroxytryptamine receptor 7; test: Antagonist activity at 5HT7 receptor assessed as inhibition of 2-[6-[4-(2-Diphenyl)-1-piperazinyl]-1-oxohexyl]-1,2,3,4-tetrahydroisoquinoline mediated relaxation of substance P-induced Dunkin-Hartley guinea pig ileum contraction; assay type: functional, tissue-based; conditions: read-out: pA2 (converted)
Procedure, shortened: (§5)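 Male Dunkin-Hartley guinea pigs (300-350 g); whole proximal ileal segments (~3 cm) held under 1.0 g tension in Krebs-Henseleit, 95% O2/5% CO2, 37 °C. Bath contained 1 µM atropine, ketanserin and pyrilamine. Contraction evoked by 100 nM substance P; agonist added 5 min before; selective 5-HT7 antagonist at 0.1-3 µM; isometric tension relaxation, noncumulative curves.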

[19] = molecular target: T2, 5-hydroxytryptamine receptor 7; test: Antagonist activity at 5HT7 receptor assessed as inhibition of N-(4-Cyanophenylmethyl)-4-(2-diphenyl)-1-piperazinehexanamide mediated relaxation of substance P-induced Dunkin-Hartley guinea pig ileum contraction; assay type: functional, tissue-based; conditions: read-out: pA2 (converted); procedure, shortened: as §5
[20] = molecular target: T2, 5-hydroxytryptamine receptor 7; test: Antagonist activity at 5HT7 receptor assessed as inhibition of 4-(2-Diphenyl)-N-(4-pyridinylmethyl)-1-piperazinehexanamide mediated relaxation of substance P-induced Dunkin-Hartley guinea pig ileum contraction; assay type: functional, tissue-based; conditions: read-out: pA2 (converted); procedure, shortened: as §5
[21] = species on record: Mus musculus; test: Ratio of plasma AUC to brain AUC in CD1 albino mouse; assay type: ADME, organism-based; conditions: in vivo
Procedure, shortened: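 Male CD1 mice (25-30 g) were dosed at 10 mg/kg ip, 3 per time point. Trunk blood plasma and brain homogenate were extracted with hexane/isoamyl alcohol and analysed by RP-HPLC-UV at 230 nm. Quantification limit was ~0.1 µg/mL or µg/g. AUC was calculated by the linear trapezoidal rule, noncompartmental, extrapolated to infinity where possible.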

[22] = Cmax in CD1 albino mouse plasma at 10 mg/kg, ip after 30 mins; assay type: ADME, organism-based; parameters: dose 10 mg/kg, route intraperitoneal; procedure, shortened: as §2
[23] = tested on: Mus musculus; test: Volume of distribution in CD1 albino mouse plasma at 10 mg/kg, ip; conditions: in vivo
[24] = Elimination half life in CD1 albino mouse plasma at 10 mg/kg, ip; conditions: read-out: beta t1/2
[25] = Cmax in CD1 albino mouse brain at 10 mg/kg, ip after 120 mins; assay type: ADME, organism-based; parameters: dose 10 mg/kg, route intraperitoneal; procedure, shortened: as §3

| SMILES | Ki [1] | Ki [2] | Ki [3] | other results |
| --- | --- | --- | --- | --- |
| CSc1ccccc1N1CCN(CCCCCC(=O)N2CCc3ccccc3C2)CC1 | 32.9 nM | 2.04 nM | 40 nM | – |
| CC(C)c1ccccc1N1CCN(CCCCCC(=O)NCc2ccncc2)CC1 | 5.1 nM | 325 nM | 21 nM | – |
| COc1ccccc1N1CCN(CCCCCC(=O)N2CCc3ccccc3C2)CC1 | 31 nM | 40 nM | 22 nM | – |
| CC(C)c1ccccc1N1CCN(CCCCCC(=O)N2CCc3ccccc3C2)CC1 | 6 nM | 3.7 nM | 1.3 nM | – |
| CC(C)c1ccccc1N1CCN(CCCCCC(=O)NCc2ccc(C#N)cc2)CC1 | 8.6 nM | 53 nM | 20 nM | – |
| CC(C)c1ccccc1N1CCN(CCCCCC(=O)N2Cc3ccccc3C2)CC1 | 54 nM | 22 nM | 65 nM | – |
| NCCc1c[nH]c2ccc(C(N)=O)cc12 | – | – | – | Activity [4]: 100% |
| COc1ccccc1N1CCN(CCCCCC(=O)NCc2ccc(C#N)cc2)CC1 | 296 nM | 43 nM | 311 nM | – |
| O=C(CCCCCN1CCN(c2ccccc2-c2ccccc2)CC1)NCc1ccncc1 | 0.98 nM | 70 nM | 185 nM | EC50 [5]: 310 nM; Selectivity ratio [6]: 95; Activity [4]: 87%; Selectivity ratio [7]: 25 |
| COc1ccccc1N1CCN(CCCCCC(=O)NCc2ccccc2)CC1 | 224 nM | 13 nM | 226 nM | – |
| CC(C)c1ccccc1N1CCN(CCCCCC(=O)NCc2ccccc2)CC1 | 215 nM | 139 nM | 9.2 nM | – |
| CS(=O)(=O)Oc1ccc(CNC(=O)CCCCCN2CCN(c3ccccc3-c3ccccc3)CC2)cc1 | 5.7 nM | 106 nM | 723 nM | – |
| COc1ccccc1N1CCN(CCCCCC(=O)NCc2ccc(OS(C)(=O)=O)cc2)CC1 | 71 nM | 29 nM | 91 nM | – |
| CSc1ccccc1N1CCN(CCCCCC(=O)NC2CCCc3ccccc32)CC1 (stereo not given) | – | – | – | Cmax [8]: 310 ng/mL; Cmax [9]: 580 ng/g; concentration at 1 h [10]: < 100 ng/mL; half-life [11]: 0.333 h |
| COc1ccccc1N1CCN(CCCCCC(=O)N2Cc3ccccc3C2)CC1 | 179 nM | 3.2 nM | 730 nM | – |
| O=C(CCCCCN1CCN(c2ccccc2-c2ccccc2)CC1)NCc1ccccc1 | – | 161 nM | 503 nM | EC50 [5]: 4500 nM; Activity [12]: inactive; Activity [13]: 62%; Activity [14]: Active; Activity [15]: Active |
| CC(C)c1ccccc1N1CCN(CCCCCC(=O)NCc2ccc(OS(C)(=O)=O)cc2)CC1 | 76 nM | 57 nM | 7.8 nM | – |
| CSc1ccccc1N1CCN(CCCCCC(=O)NCc2ccc(C#N)cc2)CC1 | 9 nM | 94 nM | 5.3 nM | – |
| CSc1ccccc1N1CCN(CCCCCC(=O)NCc2ccc(OS(C)(=O)=O)cc2)CC1 | 148 nM | 10.3 nM | 30 nM | – |
| CSc1ccccc1N1CCNCC1 | – | – | – | Cmax [16]: 500 ng/g; AUC [17]: 85 µg/min/mL; half-life [11]: 1 h |
| O=C(CCCCCN1CCN(c2ccccc2-c2ccccc2)CC1)N1Cc2ccccc2C1 | 8.3 nM | 124 nM | 93 nM | – |
| CSc1ccccc1N1CCN(CCCCCC(=O)N2Cc3ccccc3C2)CC1 | 42 nM | 1.07 nM | 96 nM | – |
| O=C(CCCCCN1CCN(c2ccccc2-c2ccccc2)CC1)N1CCc2ccccc2C1 | 3.81 nM | 95 nM | 362 nM | EC50 [5]: 490 nM; Selectivity ratio [6]: 95; Activity [4]: 89%; Selectivity ratio [7]: 25 |
| CC1CCN(CC[C@H]2CCCN2S(=O)(=O)c2cccc(O)c2)CC1 | – | – | – | Kb [18]: 15.8 nM; Kb [19]: 20.4 nM; Kb [20]: 11 nM |
| N#Cc1ccc(CNC(=O)CCCCCN2CCN(c3ccccc3-c3ccccc3)CC2)cc1 | 0.58 nM | – | 142 nM | Ratio AUC [21]: 0.7; Cmax [22]: 760 ng/mL; EC50 [5]: 600 nM; Vd [23]: 11 L/kg; Cmax [9]: 540 ng/g; Activity [4]: 82%; half-life [11]: 1.15 h; half-life [24]: 1.08 h |
| c1ccc(-c2ccccc2N2CCNCC2)cc1 | – | – | – | AUC [17]: 94 µg/min/mL; half-life [11]: 1.45 h; Cmax [25]: 410 ng/g |
| CSc1ccccc1N1CCN(CCCCCC(=O)NCc2ccccc2)CC1 | 22 nM | 12 nM | 33 nM | – |
| CSc1ccccc1N1CCN(CCCCCC(=O)NCc2ccncc2)CC1 | 34.8 nM | 8.2 nM | 64 nM | – |
| COc1ccccc1N1CCN(CCCCCC(=O)NCc2ccncc2)CC1 | 389 nM | 19 nM | 501 nM | – |
